Data set [1] can be described thus: Stability of compound in human liver microsomes assessed as parent compound remaining at 1 uM measured at 10 mins in presence of NADPH. It counts as ADME, Microsome. Conditions: for remaining at 10 min, 1 µM: liver microsomes, read-out: Stabilty. Put shortly: (§1)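 Test compound at 1 μM with human, mouse or rat liver microsomes (0.5 mg/ml protein) plus NADPH cofactor; final solvents 0.01% DMSO, 0.05% acetonitrile; percent parent remaining at 10 min. Verapamil, cerivastatin and warfarin as positive controls. SD given when multiple batches were tested.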
(Microsomes from liver hold many membrane-bound enzymes, among them those of drug oxidation.)

A short description of data set [2]: Stability of compound in mouse liver microsomes assessed as parent compound remaining at 1 uM measured at 10 mins in presence of NADPH. It counts as ADME, Microsome. Conditions: read-out: Stabilty. Put shortly: as §1
The nature of data set [3]: Stability of compound in rat liver microsomes assessed as parent compound remaining at 1 uM measured at 10 mins in presence of NADPH. The format is ADME, Microsome. Conditions: for remaining at 10 min, 1 µM: liver microsomes, read-out: Stabilty. The gist of the method:
as §1

The target in data set [4] is T1, Sodium/glucose cotransporter 1 (Homo sapiens) (UniProt P13866).
T1 sequence (whole entry): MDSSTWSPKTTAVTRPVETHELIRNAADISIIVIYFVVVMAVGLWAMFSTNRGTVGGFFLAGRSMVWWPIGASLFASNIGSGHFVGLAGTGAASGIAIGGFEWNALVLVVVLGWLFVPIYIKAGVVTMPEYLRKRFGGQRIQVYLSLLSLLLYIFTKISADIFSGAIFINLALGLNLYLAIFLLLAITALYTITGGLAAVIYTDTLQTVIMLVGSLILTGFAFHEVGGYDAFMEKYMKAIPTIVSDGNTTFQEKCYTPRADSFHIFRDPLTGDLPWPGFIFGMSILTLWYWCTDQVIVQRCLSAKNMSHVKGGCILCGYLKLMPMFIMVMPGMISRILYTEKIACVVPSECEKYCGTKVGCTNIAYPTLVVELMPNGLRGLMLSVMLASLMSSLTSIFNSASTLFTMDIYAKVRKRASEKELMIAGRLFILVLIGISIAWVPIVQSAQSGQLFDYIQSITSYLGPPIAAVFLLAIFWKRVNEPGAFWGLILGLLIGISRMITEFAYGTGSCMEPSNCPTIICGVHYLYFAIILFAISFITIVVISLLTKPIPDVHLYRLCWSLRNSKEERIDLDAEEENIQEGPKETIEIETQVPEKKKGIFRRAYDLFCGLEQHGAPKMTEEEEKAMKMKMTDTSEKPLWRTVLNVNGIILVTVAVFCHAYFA
Briefly: Inhibition of human SGLT1 expressed in CHO cells assessed as reduction in [14C]-methyl-alpha -D-glucopyranoside accumulation at 0.3 uM relative to control. The format is cell-based. The gist of the method:
(§2)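 CHO cells expressing human SGLT1 or SGLT2; inhibition of [14C]methyl D-glucopyranoside (AMG) accumulation measured with test compound at 0.3 μM.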

For data set [5], the target named is T2, Sodium/glucose cotransporter 2 (Homo sapiens) (UniProt P31639).
T2 sequence (whole entry): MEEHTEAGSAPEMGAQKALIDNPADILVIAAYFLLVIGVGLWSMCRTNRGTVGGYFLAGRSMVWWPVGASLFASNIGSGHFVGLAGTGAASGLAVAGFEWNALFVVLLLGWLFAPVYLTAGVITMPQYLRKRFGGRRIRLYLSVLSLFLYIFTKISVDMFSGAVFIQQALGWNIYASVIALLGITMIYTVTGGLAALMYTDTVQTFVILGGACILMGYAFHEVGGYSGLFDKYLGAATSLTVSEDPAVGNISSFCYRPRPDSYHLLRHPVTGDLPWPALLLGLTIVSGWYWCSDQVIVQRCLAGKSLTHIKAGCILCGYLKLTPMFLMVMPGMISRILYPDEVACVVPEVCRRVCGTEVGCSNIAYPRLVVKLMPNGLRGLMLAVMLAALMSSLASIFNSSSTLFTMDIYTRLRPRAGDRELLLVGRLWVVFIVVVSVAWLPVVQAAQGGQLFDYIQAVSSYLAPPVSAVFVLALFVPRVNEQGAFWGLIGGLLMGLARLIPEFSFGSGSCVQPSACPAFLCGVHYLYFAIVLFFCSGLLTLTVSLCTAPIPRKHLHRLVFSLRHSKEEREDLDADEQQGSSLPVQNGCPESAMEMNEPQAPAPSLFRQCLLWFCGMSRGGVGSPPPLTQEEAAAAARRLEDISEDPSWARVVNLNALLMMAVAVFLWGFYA
Briefly: Inhibition of human SGLT2 expressed in CHO cells assessed as reduction in [14C]-methyl-alpha -D-glucopyranoside accumulation at 0.3 uM relative to control. The format is cell-based. Put shortly:
as §2

Data set [6] is described as follows: Clearance in Sprague-Dawley rat at 2 mg/kg, iv or 10 mg/kg, po. It counts as ADME, organism-based. To be noted: in vivo. The gist of the method:
(§3)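 Male Sprague Dawley rats dosed 2 mg/kg IV (vehicle 20% HPbCD) or 10 mg/kg PO (vehicle 0.5% Methocel); pharmacokinetic parameters derived from plasma exposure.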

Data set [7] in a line: Volume of distribution at steady state in Sprague-Dawley rat at 2 mg/kg, iv or 10 mg/kg, po. The format is ADME, organism-based. Conditions: in vivo, read-out: Vdss. Put shortly: as §3
A short description of data set [8]: Half life in Sprague-Dawley rat at 2 mg/kg, iv. It counts as ADME, organism-based. Conditions: in vivo. Put shortly: as §3
Data set [9] can be described thus: Cmax in Sprague-Dawley rat at 2 mg/kg, iv or 10 mg/kg, po. Details: dose 10 mg/kg. Conditions: in vivo. The format is ADME, organism-based. Put shortly:
as §3

Data set [10] is described as follows: Tmax in Sprague-Dawley rat at 2 mg/kg, iv or 10 mg/kg, po. The format is ADME, organism-based. Conditions: in vivo. Put shortly: as §3
Data set [11] can be described thus: Oral bioavailability in Sprague-Dawley rat at 10 mg/kg. The format is ADME, organism-based. Conditions: in vivo. Put shortly:
as §3

Data set [12] in a line: AUC (0 to infinity) in Sprague-Dawley rat at 2 mg/kg, iv or 10 mg/kg, po. The arrangement: dose 10 mg/kg. To be noted: in vivo. It counts as ADME, organism-based. Put shortly:
as §3

The subject of data set [13] is Rattus norvegicus. Nature of the data set: Hypoglycemic activity in overnight fasted Sprague-Dawley rat assessed as percent reduction in blood glucose AUC at 1 mg/kg, po measured after 4 hrs post glucose challenge by OGTT relative to control. It counts as functional. Details: scale not given: the % may be the effect or the level left. The gist of the method: (§4)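 Overnight-fasted SD rats dosed orally at 1 or 10 mg/kg in 0.5% Methocel (vehicle controls) 60 min before oral glucose challenge. […] N=8 per group; mean ± SEM; one-way ANOVA-Dunnett.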

Data set [14] relates to Rattus norvegicus. Briefly: Hypoglycemic activity in overnight fasted Sprague-Dawley rat assessed as percent reduction in blood glucose AUC at 10 mg/kg, po measured after 4 hrs post glucose challenge by OGTT relative to control. Details: scale not given: the % may be the effect or the level left. The format is functional. The gist of the method: as §4
Data set [15] in a line: In vivo inhibition of SGLT1/2 in overnight fasted Sprague-Dawley rat assessed as amount of urinary glucose excretion assessed per 4 hrs at 1 mg/kg, po. It counts as functional. Put shortly: as §4
Data set [16] relates to Rattus norvegicus. Nature of the data set: In vivo inhibition of SGLT1/2 in overnight fasted po dosed Sprague-Dawley rat assessed as reduction in blood glucose by OGTT. The format is functional, organism-based. To be noted: dose mg/kg 1-10.
Data set [17] can be described thus: Half life in human liver microsomes at 1 uM measured at 10 mins in presence of NADPH. The format is ADME, Microsome.
Data set [18] in a line: In vivo inhibition of SGLT1 in overnight fasted Sprague-Dawley rat assessed as amount of urinary glucose excretion assessed per 4 hrs at 1 mg/kg, po. The format is functional. The gist of the method:
as §4

Data set [19] is described as follows: In vivo inhibition of SGLT2 in overnight fasted Sprague-Dawley rat assessed as amount of urinary glucose excretion assessed per 4 hrs at 10 mg/kg, po. It counts as functional. Put shortly:
as §4

From ChEMBL document CHEMBL4725317 (Bioorg Med Chem Lett, 2020) come the findings set out here.

As a reminder, the inhibition is the drop in the measured response relative to a control, in per cent. A word on the half-life: it is the time in which the quantity being followed falls by half. The Cmax is the peak of the concentration-time curve. In general, Tmax refers to the time at which the peak concentration occurs. As usually defined, the bioavailability is the share of a dose that reaches the circulation, judged against a reference dose that is usually intravenous. For orientation: AUC(0-inf) means the area under the concentration-time curve extrapolated to infinity.

Each structure is given as a SMILES string.

In the case of `C[C@]1(F)[C@H](O)[C@@H](O)[C@H](c2cc(Cc3cc4ccccc4s3)c(Cl)cc2O)O[C@@H]1CO`, the remaining at 10 min, 1 µM in data set [1] came to 89%; in [2], 105%; in [3], 15%.
`COc1cc(Cl)c(Cc2cc3ccccc3s2)cc1[C@@H]1O[C@H](CO)C(F)(F)[C@H](O)[C@H]1O`: the remaining at 10 min, 1 µM in [1] worked out at 65%; in data set [2] it was 37%. In addition, the Stabilty in data set [3] (microsomes, 10 min, 1 µM) was found to be 123%.
Take `C[C@]1(F)[C@H](O)[C@@H](O)[C@H](c2cc(Cc3ccc4c(c3)OCCO4)c(Cl)cc2O)O[C@@H]1CO`: the remaining at 10 min, 1 µM in data set [1] came out at 74%; in [2], 96%; in [3], 56%.
On to `COc1cc(O)c([C@@H]2O[C@H](CO)[C@@](C)(F)[C@H](O)[C@H]2O)cc1Cc1ccc2c(c1)CCCO2`, for which the inhibition in data set [4] came to 31%; in [5], 67%.
In the case of `COc1cc(O)c([C@@H]2O[C@H](CO)C(F)(F)[C@H](O)[C@H]2O)cc1Cc1cc2ccccc2s1`, the remaining at 10 min, 1 µM in data set [1] came out at 103%; in data set [2], 111%; in [3] it was 98%.
In the case of `COc1cc(Cl)c(Cc2ccc3c(c2)OCCO3)cc1[C@@H]1O[C@H](CO)C(F)(F)[C@H](O)[C@H]1O`, the values for the inhibition in [4] and in data set [5] were 37% and 78%, respectively.
In the case of `COc1cc(O)c([C@@H]2O[C@H](CO)[C@@](C)(F)[C@H](O)[C@H]2O)cc1Cc1ccc2c(c1)OCCO2`, the remaining at 10 min, 1 µM in data set [1] was found to be 103%; in data set [2], 98%; in data set [3] it was 101%. Further, the clearance in data set [6] came to 72 mL/min/kg. For the same compound, the Vd in data set [7] was determined as 2.41 L/kg. Moreover, the half-life in data set [8] was 1.52 h. The compound also yielded a Cmax in [9] of 274 ng/mL. Moreover, the Tmax in data set [10] was 0.25 h. The same compound came in with a bioavailability in [11] of 21.8%.
For `OC[C@H]1O[C@@H](c2cc(Cc3ccc4c(c3)OCCO4)c(Cl)cc2O)[C@H](O)[C@@H](O)C1(F)F`, the remaining at 10 min, 1 µM in [1] is 96%; in [2], 74%; in [3] it was 18%.
Regarding `COc1cc(OC)c([C@@H]2O[C@H](CO)[C@@](C)(F)[C@H](O)[C@H]2O)cc1Cc1ccc2c(c1)OCCO2`, the inhibition was found to be 25% in data set [4] and 59% in data set [5].
For `COc1ccc(Cc2cc([C@@H]3O[C@H](CO)C(F)(F)[C@H](O)[C@H]3O)c(O)cc2Cl)cc1`, the remaining at 10 min, 1 µM came to 90% in data set [1], 97% in data set [2] and 58% in data set [3]. Also, the clearance in data set [6] is 10.9 mL/min/kg. The Vd in data set [7] amounted to 1.89 L/kg. In [8], this compound gave a half-life of 4.85 h. This compound showed an AUC(0-inf) in data set [12] of 2700 ng·h/mL. Further, the highest concentration (Cmax) in [9] was found to be 549 ng/mL. Further, the time of peak concentration (Tmax) in data set [10] was 0.42 h. Moreover, the bioavailability in data set [11] turned out to be 17.4%. Also, the Activity with Rattus norvegicus [13] amounted to 38.4%; in the data set with Rattus norvegicus [14] it was 62.8%; in [15], 0.099 g. In addition, the inhibition result in the data set with Rattus norvegicus [16] is “Dose-dependent effect”.
With `OC[C@H]1O[C@@H](c2cc(Cc3cc4ccccc4s3)c(Cl)cc2O)[C@H](O)[C@@H](O)C1(F)F`, the Stabilty in [1] (microsomes, 10 min, 1 µM) amounted to 120%. Besides, in data set [17], the t1/2 was greater than 3 h. Besides, the remaining at 10 min, 1 µM is 106% in data set [2] and 94% in data set [3]. The same compound had a clearance in [6] of 3.92 mL/min/kg. Besides, the Vd in data set [7] was 0.91 L/kg. Moreover, in data set [8], the half-life was 3.71 h. The AUC(0-inf) in data set [12] came to 18600 ng·h/mL. The peak concentration (Cmax) in data set [9] stood at 5240 ng/mL. For the same compound, the Tmax in data set [10] came to 0.31 h. The same compound registered a bioavailability in data set [11] of 46.8%. Moreover, the Activity worked out at 16% in the data set with Rattus norvegicus [13], 41.4% in the data set with Rattus norvegicus [14], 0.001 g in [18] and 0.005 g in data set [19].
For `COc1cc(O)c([C@@H]2O[C@H](CO)C(F)(F)[C@H](O)[C@H]2O)cc1Cc1ccc2c(c1)OCCO2`, the remaining at 10 min, 1 µM in data set [1] came out at 99%; in [2], 97%; in [3], 26%.
Taken in the same sequence, the figures for `COc1cc(O)c([C@@H]2O[C@H](CO)C(F)(F)[C@H](O)[C@H]2O)cc1Cc1ccc2c(c1)CCO2` were 100%, 91% and 70%.
